From paper PMC5376495 (ACS combinatorial science, 2017)
Where a SMILES comes first, the peptide text is derived from it. [ ]: non-standard residue; d: D form. The star is where a group is joined. Benzoyl(4-tBu) = CC(C)(C)c1ccc(C(=O)*)cc1; Lys(Et2) = CCN(CC)CCCC[C@H](N)C(=O)O

Key:
[1] = tested on: PRC2 complexes containing EED mutations (F97A, W364A, Y365A); test: PRC2 methyltransferase assay with EED aromatic cage mutants; assay type: biochemical
Outline: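 EZH2:EED:SUZ12 complexes carrying EED cage mutations made by site-directed mutagenesis, co-expressed in baculovirus-infected Sf9 cells, and FLAG-affinity purified like wild type. Reaction ran 1 h at 23 °C in 20 mM Tris-HCl pH 8, 5 mM DTT, 0.01% Triton X-100 with 1 µM 3H-SAM, 1 µM biotinylated H3(21–44), and 20 nM complex. Stopped by adding 7.5 M guanidine-HCl. Scintillation proximity read-out on streptavidin Flash-plates after 2 h. Normalised to no-compound (100%) and no-enzyme (0%) CPM.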

EED = EED (Homo sapiens, UniProt O75530); details: cited from earlier work
EED, sequence (O75530 whole entry): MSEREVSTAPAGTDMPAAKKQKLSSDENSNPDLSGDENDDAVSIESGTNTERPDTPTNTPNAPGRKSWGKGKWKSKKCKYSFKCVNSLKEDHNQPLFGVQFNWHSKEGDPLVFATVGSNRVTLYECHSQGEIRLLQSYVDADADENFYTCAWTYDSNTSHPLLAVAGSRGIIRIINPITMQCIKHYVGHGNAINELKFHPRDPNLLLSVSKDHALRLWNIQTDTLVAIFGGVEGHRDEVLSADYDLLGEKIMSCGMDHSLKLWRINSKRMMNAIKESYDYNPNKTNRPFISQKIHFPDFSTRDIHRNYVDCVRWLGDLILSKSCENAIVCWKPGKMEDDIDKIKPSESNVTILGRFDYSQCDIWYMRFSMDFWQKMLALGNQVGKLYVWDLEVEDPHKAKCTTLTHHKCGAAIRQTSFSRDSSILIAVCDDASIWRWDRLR

Row | SMILES | inhibition of basal catalytic activity of PRC2 with EED mutants [1] | affinity for EED in solution-based assays (EED)
1 | CCCc1cc(C)[nH]c(=O)c1CNC(=O)c1cc(-c2ccc(N3CCN(C(C)C)CC3)nc2)cc2c1cnn2C(C)C [UNC1999] | completely abrogates the activity | 
2 | CCN(CC)CCCC[C@H](NC(=O)[C@H](CC(C)C)NC(=O)[C@H](C)NC(=O)[C@H](Cc1ccccc1)NC(=O)c1ccc(C(C)(C)C)cc1)C(=O)N[C@@H](CO)C(=O)OC [UNC3866] ({Benzoyl(4-tBu)}-FAL[Lys(Et2)]S-OMe) |  | lack of affinity
